Bioassay records from PubChem BioAssay.
Lung fibro prol – antiproliferative effect on LL 47 fibroblasts – human, LL 47 cells, CellTiter-Glo luminescence, primary screen; AID 719, 2007; LL 47 human lung fibroblast viability, ATP luminescence; active compounds read low; 85,000 compounds, 1.1% hits; viability, % at 10 µM;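 active means viability at or below 50% in the single dose screen; inactive means viability above 50%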;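 further: compound exposure lasted 72 h before the ATP readout; 100% = median luminescence of untreated cell-only wells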
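Material: Human LL 47 lung fibroblast cells | Input: 1,150 cells/well | Buffer or medium: IMEM plus 15% FBS | Compound dosing: 0.1% DMSO in all compound wells | Times: Overnight cell rest, 72 h compound treatment at 37 °C | Signal: CellTiter-Glo luminescence measuring cellular ATP | Measure: % viability versus median cells-only luminescence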
H69AR inhibit – proliferation blockers of H69AR lung cancer cells, primary screen, cell-based, human, 86K library; H69AR lung tumor viability, ATP luminescence, 72 h; active compounds read low; viability, % at 10 µM; 85,000 compounds, 6% hits;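 active means viability at or below 40%; inactive means viability above 40%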;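 further: multidrug resistant small cell line overexpressing MRP-1 efflux transporter; 100% = mean luminescence of untreated control wells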
HUVEC prolif 384 – inhibitors of HUVEC proliferation, primary screen, cell-based, 384-well; 86,000 compounds, 1.1% hits; viability, % at 10 µM (by protocol); CellTiter-Glo luminescence, 72 h; active compounds read low;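 active means viability at or below 30%; inactive means viability above 30%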;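 further: 100% = median luminescence of DMSO-only cell control wells on each plate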
PTEN del growth – growth suppression of PTEN-null HCT116, primary screen, cell-based, CellTiter-Glo | HCT116 PTEN-null viability, 60 h; active compounds read low | viability, % at 10 µM | 140,000 compounds, 1.2% hits | AID 827, 2007;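 active means viability at or below a set limit, 4 SD under the median of all tested compounds, cut at about 3.7% in these data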;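 further: PTEN knockout HCT116 line with beta catenin targeted HCT116 as companion control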
bCat KO growth – primary screen for growth suppressors in beta-catenin knockout HCT116 cells (colon tumor, human). HCT116 beta-catenin knockout viability, CellTiter-Glo, 60 h; active compounds read low. viability, % at 10 µM. 140,000 compounds, 1.5% hits. AID 818, 2007;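 active means viability at or under a set limit, the compound median less 4 SD, cut at about 6% in these data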;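 further: 0% = Hyamine 1622 control at 20 µM and 100% = untreated cell control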
An asterisk follows results filed as active; · = no result given. Only a selection was taken, and hits are over-represented in it overall.

SMILES	Lung fibro prol	H69AR inhibit	HUVEC prolif 384	PTEN del growth	bCat KO growth
C#CCN1C(=O)C(O)(CC(=O)c2cccc(OC)c2)c2ccccc21 (centres undefined)	102	20*	93	19	34
COC(=O)Oc1ccc(/C=C/C(=O)OC(C)C)cc1OC(=O)OC	·	·	·	78	81
Cc1ccc(S(N)(=O)=O)cc1NC(=O)/C=C/c1cccs1	·	·	·	107	104
CCOC(=O)c1[nH]c(C)c(C(=O)Nc2cccc(Cl)c2C)c1C	81	15*	46	24	30
COc1ccc(-c2cc(-c3ccc(C)cc3)nc(SCc3nnc(-c4ccccc4)o3)c2C#N)cc1OC	·	·	·	1.3*	1.5*
CC(C)(C)C1CCC2(CC1)C(C#N)=C(SCC(=O)NC1CCCCC1)NC(=O)C2C#N (centres undefined)	82	9.6*	44	61	72
Cn1c(C(=O)OC(C(=O)NC2CCCC2)c2ccncc2)cc2sccc21 (centres undefined)	97	79	96	88	96
CCC(C)N1C(=O)CCC1C(=O)N1CCN(c2ccccc2F)CC1 (centres undefined)	107	101	99	88	97
CN(C1=C(NC(=O)c2ccc(Cl)cc2)C(=O)c2ccccc2C1=O)c1ccccc1	·	·	·	1.6*	1.6*
CC(=O)Nc1ccc2nc(-c3cccs3)[nH]c2c1	110	90	106	93	89
COc1cc(OC)cc(C(=O)Nn2cc(C(=O)Nc3ccccc3F)c3ccccc3c2=O)c1	·	·	·	78	85
Cc1ccc(C)c(NC(=S)NC(NC(=O)Cc2cccc3ccccc23)C(Cl)(Cl)Cl)c1 (centres undefined)	4.4*	2.3*	4.3*	2.6*	17
O=C(CSc1ncnc2ccccc12)NCc1ccco1	102	95	105	96	88
COc1ccc(Cc2ccc(OC)c(N)c2)cc1N	95	29*	82	101	84
COC(=O)c1cccc(Cn2nnc3ccccc3c2=O)c1	·	94	94	83	82
COc1cc(C2C(C#N)=C(N)Oc3n[nH]c(C)c32)cc2c1OCO2 (centres undefined)	103	81	104	89	98
Cc1cc(NC(=O)c2ccccc2F)n(-c2nc3ccccc3[nH]2)n1	70	41	92	71	74
CCC(C)c1ccc(-c2cc(C(=O)OCC(=O)Nc3cc(C)on3)c3ccccc3n2)cc1 (centres undefined)	81	9.5*	45	80	67
CCOC(=O)c1[nH]c(C)c(C(=O)N2CCc3ccccc32)c1C	49*	26*	45	12	13
Cc1ccc(C(=O)CCC(=O)CCC(=O)O)cc1	105	95	93	·	·
Cc1ccc(Sc2ncnc3onc(C)c23)cc1	91	78	80	79	83
OC1(Cc2ccn[nH]2)CCCCC1	104	102	28*	101	88
O=C(Nc1ccccc1)C(Cc1ccccc1)NC(=O)C12CC3CC(CC(C3)C1)C2 (centres undefined)	·	·	·	93	90
CC(C)CCNC(=O)C12CN(Cc3ccccc3)CC1C(c1cccc([N+](=O)[O-])c1)=NO2 (centres undefined)	·	·	·	51	57
O=C1CC2CS(=O)(=O)CC2N1c1ccc(Cl)cc1Cl (centres undefined)	·	·	·	102	103
SMILES	Lung fibro prol	H69AR inhibit	HUVEC prolif 384	PTEN del growth	bCat KO growth
COC(=O)c1[nH]c2ccc(Br)cc2c1NC(=O)CN1CCCc2ccccc21	75	21*	64	48	41
Cc1nc2cc(N3CCCCC3)c(NC(=O)c3cccnc3)cc2c(=O)n1Cc1ccccc1	38*	33*	72	102	103
COc1ccc(NC(=S)N(Cc2ccc(N(C)C)cc2)Cc2ccco2)cc1	·	·	·	46	33
CCCCn1c(SCC(=O)Nc2cc(C)[nH]n2)nc2ccsc2c1=O	92	67	102	98	90
Cc1ccc(S(=O)(=O)N2CCCCC2)cc1NC(=O)COC(=O)Cc1c(F)cccc1Cl	·	·	·	97	85
CCN1CCN(CCCOc2ccc(-c3ccccc3)cc2)CC1	51	19*	48	2.0*	1.8*
CSc1ncc(C(=O)O)n1-c1ccc(F)cc1	100	97	111	100	100
Cn1c(C(=O)OC(C(=O)NC2CCCCC2)c2ccncc2)cc2sccc21 (centres undefined)	85	23*	90	85	92
CN(C)C(C)(C)C#CCCCCC#CC(C)(C)N(C)C	99	90	87	96	83
